Source: ChEMBL document CHEMBL4840330, “Secoiridoids from Dogwood (Cornus officinalis) Potentiate Progesterone Signaling” (J Nat Prod, 2021)
Activity calls are given as the source filed them.

What was measured:
[1] = target: T1, Progesterone receptor (Homo sapiens) (UniProt P06401); assay: Potentiation of progesterone receptor B in progesterone-stimulated human Ishikawa cells assessed as induction of PRE/Luc transcriptional activity at 10 uM measured after 24 hrs by luciferase reporter gene assay relative to control
T1 sequence (whole entry): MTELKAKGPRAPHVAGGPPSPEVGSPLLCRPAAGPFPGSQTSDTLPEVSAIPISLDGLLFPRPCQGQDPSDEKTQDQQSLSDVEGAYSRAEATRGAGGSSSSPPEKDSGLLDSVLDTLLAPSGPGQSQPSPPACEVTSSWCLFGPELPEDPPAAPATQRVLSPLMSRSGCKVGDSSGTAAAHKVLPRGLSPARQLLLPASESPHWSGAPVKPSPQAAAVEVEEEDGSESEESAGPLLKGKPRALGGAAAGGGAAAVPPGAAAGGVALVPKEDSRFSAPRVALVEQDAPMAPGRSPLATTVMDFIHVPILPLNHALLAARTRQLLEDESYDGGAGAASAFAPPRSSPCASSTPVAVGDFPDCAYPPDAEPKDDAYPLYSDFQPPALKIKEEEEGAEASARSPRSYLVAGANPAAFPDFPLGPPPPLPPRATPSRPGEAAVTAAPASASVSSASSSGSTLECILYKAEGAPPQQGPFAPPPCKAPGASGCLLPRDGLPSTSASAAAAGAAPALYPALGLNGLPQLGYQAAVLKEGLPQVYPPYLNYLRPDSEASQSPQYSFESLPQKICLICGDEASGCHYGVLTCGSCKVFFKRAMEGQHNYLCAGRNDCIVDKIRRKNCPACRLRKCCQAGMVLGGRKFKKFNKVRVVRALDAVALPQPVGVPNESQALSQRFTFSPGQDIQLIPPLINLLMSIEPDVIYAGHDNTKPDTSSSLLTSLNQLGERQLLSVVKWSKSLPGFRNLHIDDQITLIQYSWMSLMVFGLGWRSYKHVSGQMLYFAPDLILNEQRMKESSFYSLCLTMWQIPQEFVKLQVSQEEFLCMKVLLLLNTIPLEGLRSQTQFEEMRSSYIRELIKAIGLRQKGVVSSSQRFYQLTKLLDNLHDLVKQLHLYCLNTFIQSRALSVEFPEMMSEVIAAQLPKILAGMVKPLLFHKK
In short: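 Ishikawa cells stably expressing PR-B co-treated with 1 nM progesterone plus test agent at 10 μM; PRE-luciferase reporter activity compared with 1 nM progesterone alone; n≥3; mean ± SEM, significance by p-value thresholds.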

[2] = target: T1, Progesterone receptor (Homo sapiens); assay: Induction of progesterone receptor B in human Ishikawa cells assessed as induction of PRE/Luc transcriptional activity at 10 uM measured after 24 hrs by luciferase reporter gene assay; assay type: cell-based
In short: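 Ishikawa cells stably expressing PR-B; test agent alone at 10 μM; PRE-driven luciferase reporter read-out; n≥3; mean ± SEM.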

Structure (SMILES)	Activity ([1]; filed as activator)	Activity [2]	Activity [1]
C=C[C@H]1[C@H](O[C@@H]2O[C@H](CO)[C@@H](O)[C@H](O)[C@H]2O)OC=C(C(=O)OC)[C@H]1CCOC(=O)c1cc(O)c(O)c(O)c1	43%	inactive	
COC(=O)C1=CO[C@@H](O[C@@H]2O[C@H](CO)[C@@H](O)[C@H](O)[C@H]2O)[C@@H]2[C@H](C)O[C@H](OC)C[C@H]12		inactive	29%
C=C[C@H]1C(O[C@@H]2O[C@H](CO)[C@@H](O)[C@H](O)[C@H]2O)OC=C(C(=O)OC)[C@H]1CC(=O)O (stereo partly specified)		inactive	
C=C[C@H]1C(O[C@@H]2O[C@H](CO)[C@@H](O)[C@H](O)[C@H]2O)OC=C(C(=O)O)[C@H]1CC(=O)O (stereo partly specified)		inactive	
COC(=O)C1=CO[C@@H](O[C@@H]2O[C@H](CO)[C@@H](O)[C@H](O)[C@H]2O)[C@@H]2[C@H](C)O[C@@H](OC)C[C@H]12		inactive	18%
C=C[C@H]1[C@H](O[C@@H]2O[C@H](CO)[C@@H](O)[C@H](O)[C@H]2O)OC=C(C(=O)O)[C@H]1CCOC(=O)c1cc(O)c(O)c(O)c1	42%	inactive	
C=C[C@H]1[C@H](O[C@@H]2O[C@H](CO)[C@@H](O)[C@H](O)[C@H]2O)OC=C2C(=O)OCC[C@H]21		inactive	
